Laboratory results: paper PMC7016294 (Acta Pharmaceutica Sinica. B, 2019)
Values joined by “and” are separate entries in the source; they are usually repeats but may differ in a detail not shown here. Equal values may be shown once. Values belong to the compound of their own block, whether it stands above or below them.

How the values were obtained:
[1] = target: S1P3 (EDG3) (Homo sapiens, UniProt Q99500); assay: β-arrestin assay; type: cell-based
Method in brief: (§1)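 Test compound (DMSO stock), at a range of concentrations, was added for 2 or 4 h at 37 °C. Receptor–β-arrestin recruitment was read as β-galactosidase enzyme-fragment complementation, with chemiluminescence measured after 1 h in detection reagent at room temperature. Activity was computed from the concentration series.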

[2] = target: T1, S1P4 (EDG6) (Homo sapiens, UniProt O95977); assay: β-arrestin assay; type: cell-based
T1 sequence (O95977 1-384): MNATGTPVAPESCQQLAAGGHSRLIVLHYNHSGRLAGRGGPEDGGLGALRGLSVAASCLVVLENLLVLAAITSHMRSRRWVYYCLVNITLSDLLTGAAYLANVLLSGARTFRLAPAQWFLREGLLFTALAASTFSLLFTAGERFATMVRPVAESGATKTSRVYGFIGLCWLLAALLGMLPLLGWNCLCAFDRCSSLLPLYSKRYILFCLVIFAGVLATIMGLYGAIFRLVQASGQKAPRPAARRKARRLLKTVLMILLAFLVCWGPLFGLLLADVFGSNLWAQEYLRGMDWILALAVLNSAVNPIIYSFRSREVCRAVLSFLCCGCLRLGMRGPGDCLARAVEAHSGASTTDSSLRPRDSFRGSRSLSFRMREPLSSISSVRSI
Method in brief: as §1

[3] = system: peripheral blood lymphocytes; assay: Peripheral blood lymphocytes; type: in vivo; conditions: SD rats, single oral dose (3 mg/kg), 1 week later
Method in brief: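 Male SD rats (6–8 weeks) were randomised and bled (20 μL, tail vein) for a baseline (0 h) lymphocyte count on a haematology analyser. Each received one oral dose of test compound (0.3, 1 or 3 mg/kg, in distilled water) or vehicle. Lymphocytes were counted again at 2, 4, 8, 12, 24, 72, 96, 144 and 168 h; n = 5.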

[4] = Heart rate measurement after a single oral dose; type: in vivo; conditions: SD rats, single oral dose 10 mg/kg
Method in brief: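 Male SD rats (6–8 weeks) had baseline heart rate taken with a non-invasive rodent blood-pressure/heart-rate meter. They then received a single oral 10 mg/kg dose of test compound in distilled water, or vehicle. Heart rate was re-measured at 2, 4, 8, 12, 24 and 48 h after dosing; n = 5.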

[5] = system: SDS-induced skin irritation; assay: SDS-induced acute skin irritation and inflammation mouse model; type: in vivo; conditions: KM mice, MTX 1.5 mg/kg, data not shown
Method in brief: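 Female KM mice had back hair removed and received 200 μL 15% SDS topically once daily for 7 days. From Day 8 they were dosed orally each day for 10 days with test compound (0.3–2.4 mg/kg, in water) or vehicle. On Day 18, skin thickness was measured. Skin was then fixed in 4% paraformaldehyde, cut into 5 μm H&E sections and scored blind (0–3 each) for epidermal thickening, fibroplasia, inflammatory infiltration and vasodilatation; n = 11.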

Sequence of S1P3 (EDG3) (Q99500 whole entry, the tested form may be a part): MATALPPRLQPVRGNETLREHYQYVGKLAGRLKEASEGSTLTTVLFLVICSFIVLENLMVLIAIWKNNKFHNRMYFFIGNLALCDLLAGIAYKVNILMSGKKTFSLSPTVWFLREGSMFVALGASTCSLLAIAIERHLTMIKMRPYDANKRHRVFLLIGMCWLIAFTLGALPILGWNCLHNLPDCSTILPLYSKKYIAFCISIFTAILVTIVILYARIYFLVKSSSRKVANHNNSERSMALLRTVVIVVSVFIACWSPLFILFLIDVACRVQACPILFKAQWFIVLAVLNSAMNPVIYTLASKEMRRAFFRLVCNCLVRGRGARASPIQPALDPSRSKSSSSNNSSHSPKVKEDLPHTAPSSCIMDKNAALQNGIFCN

EC50 [1]: 17.7 nM
EC50 [2]: 49.1 nM
Structure (SMILES): CCCCCCCCCCCCC/C=C/[C@@H](O)[C@@H](N)COP(=O)(O)O [S1P, Sphingosine-1-phosphate]

Structure (SMILES): CCCCCCCCc1ccc(CCC(N)(CO)CO)cc1 [FTY720, fingolimod]
Lymphocyte reduction 1 week after one administration [3]: 26%
Duration of heart rate decrease [4]: 12 h
Heart rate decrease ([4]; as early as 2 h after treatment, 10 mg/kg): 22% and 20%

Structure (SMILES): CN(Cc1cnc2nc(N)nc(N)c2n1)c1ccc(C(=O)N[C@@H](CCC(=O)O)C(=O)O)cc1 [MTX, Methotrexate]
Body weight during treatment [5]: started to decline from Day 10
